Data published in ChEMBL document CHEMBL1144558, “Potent anticancer activities of novel aminophenol analogues against various cancer cell lines” (2007).
Active and inactive are the calls of the source. No cut-off for these calls is given here.

Tests used:
MCF7 [1] = test: Growth inhibition of human estrogen receptor expressing MCF7 cells at 4 uM after 68 hrs relative to control; assay type: functional; conditions: MCF7, 68 h
Procedure, shortened: (§1)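 Adherent cells trypsinized, seeded at 0.5 × 10^4 cells/ml in RPMI 1640 with 10% FBS (maintenance medium also 10 mM HEPES pH 7.3), 37 °C, 5% CO2. Compound (4 µM) added after 1 day; 68 h exposure. Viable cells by MTT; % net growth = (treated − initial absorbance)/(control − initial absorbance) × 100. Mean of ≥3 (MCF-7 lines) or ≥4 (DU-145, HepG2) measurements.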

MCF7 [2] = test: Growth inhibition of human estrogen receptor deficient adriamycin-resistant MCF7 cells at 4 uM after 68 hrs relative to control; assay type: functional; conditions: MCF7, 68 h; procedure, shortened: as §1
HepG2 = test: Growth inhibition of human HepG2 cells at 4 uM after 68 hrs relative to control; assay type: functional; conditions: HepG2, 68 h; procedure, shortened: as §1
DU-145 = test: Growth inhibition of human DU145 cells at 4 uM after 68 hrs relative to control; assay type: functional; conditions: DU-145, 68 h; procedure, shortened: as §1
HL-60 [3] = test: Growth inhibition of human HL60 cells at 4 uM after 72 hrs relative to control; assay type: functional; conditions: HL-60, 72 h
HL-60 [4] = test: Induction of apoptosis in human HL60 cells assessed as DNA fragmentation at 4 uM after 20 hrs; assay type: functional, cell-based
Procedure, shortened: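 Cells at 2 × 10^5 cells/ml in RPMI/10% FBS treated 20 h with 4 µM compound (DMSO control). Washed in PBS pH 7.2, lysed with proteinase K, RNase A and 1% SDS at 37 °C for 30 min, then NaI/isopropanol DNA extraction at 60 °C. DNA run on 2% agarose gel, stained with ethidium bromide, scored for ladder.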

Row | Compound | inhibition at 4 µM (MCF7 [1]) | inhibition at 4 µM (MCF7 [2]) | inhibition at 4 µM (HepG2) | inhibition at 4 µM (DU-145) | inhibition at 4 µM (HL-60 [3]) | Activity (HL-60 [4])
1 | CCCCCCCCCC(=O)Nc1ccc(O)cc1 | 30% | 23% | 26% | 51% | 6% | –
2 | CCCCCCCCCCCC(=O)Nc1ccc(O)cc1 | 22% | 21% | 22% | 41% | 6% | –
3 | CCCCCCCCCCNc1ccc(O)cc1 | 57% | 100% | 17% | 66% | 66% | Active
4 | CCCCCCCCCCCCNc1ccc(O)cc1 | 66% | 100% | 13% | 73% | 72% | Active
5 | CC1=C(/C=C/C(C)=C/C=C/C(C)=C/C(=O)O)C(C)(C)CCC1 [TRETINOIN] | 74% | 12% | 13% | 46% | 42% | –
6 | CC1=C(/C=C/C(C)=C/C=C/C(C)=C/C(=O)Nc2ccc(O)cc2)C(C)(C)CCC1 [FENRETINIDE] | 62% | 60% | 27% | 41% | 55% | –
